# Experimental data published in ChEMBL document CHEMBL2062450, “New cytosine derivatives as inhibitors of DNA methylation” (Eur J Med Chem, 2012).
# Active and inactive are the calls of the source. No cut-off for these calls is given here.
# How the values were obtained:
# [1] = molecular target: T1, Orphan methyltransferase M.SssI (Spiroplasma monobiae, UniProt P15840); assay: Competitive inhibition of Spiroplasma sp. MQ1 SssI methyltransferase using pUC18 as substrate measured for 10 mins by Dixon plot analysis
# T1 sequence (P15840 whole entry): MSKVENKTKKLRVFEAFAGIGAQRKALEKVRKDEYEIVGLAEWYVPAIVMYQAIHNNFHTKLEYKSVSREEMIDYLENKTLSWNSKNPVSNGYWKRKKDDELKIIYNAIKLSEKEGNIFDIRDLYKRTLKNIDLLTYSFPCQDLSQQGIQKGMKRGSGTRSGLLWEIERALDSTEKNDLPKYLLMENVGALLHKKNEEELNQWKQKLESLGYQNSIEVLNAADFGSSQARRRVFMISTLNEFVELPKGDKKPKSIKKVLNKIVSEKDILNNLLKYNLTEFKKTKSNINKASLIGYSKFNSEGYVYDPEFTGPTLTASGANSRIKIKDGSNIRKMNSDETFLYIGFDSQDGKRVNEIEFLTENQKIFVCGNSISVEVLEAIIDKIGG
# In short: (§1)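 M.SssI reaction in 10 mM Tris-HCl pH 7.9 with 50 mM NaCl, 10 mM DTT, 2 mM [3H]CH3-SAM, 1 U enzyme and pUC18 plasmid (0.1, 0.5 or 1 µg). Run at 37 °C for 1, 3, 5 and 10 min with inhibitor present to get initial rates V0 (nM/min). Ki taken from Dixon plot. Reactions repeated twice.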
# [2] = molecular target: T1, Orphan methyltransferase M.SssI; assay: Uncompetitive inhibition of Spiroplasma sp. MQ1 SssI methyltransferase using pUC18 as substrate measured for 10 mins by Cornish-Bowden's plot analysis
# In short: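 M.SssI reaction in 10 mM Tris-HCl pH 7.9 with 50 mM NaCl, 10 mM DTT, 2 mM [3H]CH3-SAM, 1 U enzyme and pUC18 (0.1, 0.5 or 1 µg). Run at 37 °C for 1–10 min to get V0. Ki' obtained by Cornish-Bowden method, plotting S/V against inhibitor concentration. Duplicates.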
# HEK293 = assay: Inhibition of DNA methylation in human HEK293 cells assessed as reduction of 5-methylcytosine level using [gamma-32P]ATP after 72 hrs; type: cell-based; conditions: HEK293, 72 h
# In short: (§2)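 HeLa (RPMI-1640) and HEK293 (DMEM) cells, medium with 10% FBS, antibiotics and vitamin mix. Seeded at 1.25 × 10⁵ per well and exposed 72 h at 37 °C, 5% CO2 to 1, 10 or 100 µM. DNA digested with micrococcal nuclease and spleen phosphodiesterase, then 5'-labelled with [γ-32P]ATP and T4 polynucleotide kinase. 3'-phosphate removed with nuclease P1. Nucleotides resolved by 2D cellulose TLC. Methylation given as m5C/(m5C+dC+dT) × 100.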
# HeLa = assay: Inhibition of DNA methylation in human HeLa cells assessed as reduction of 5-methylcytosine level using [gamma-32P]ATP after 72 hrs; type: functional, cell-based; in short: as §2
# [3] = molecular target: T2, DNA (cytosine-5)-methyltransferase 1 (Homo sapiens, UniProt P26358); assay: Inhibition of DNMT1 in human HeLa cell nuclear extract assessed as methylated substrate level at 10 uM by ELISA
# T2 sequence (P26358 whole entry): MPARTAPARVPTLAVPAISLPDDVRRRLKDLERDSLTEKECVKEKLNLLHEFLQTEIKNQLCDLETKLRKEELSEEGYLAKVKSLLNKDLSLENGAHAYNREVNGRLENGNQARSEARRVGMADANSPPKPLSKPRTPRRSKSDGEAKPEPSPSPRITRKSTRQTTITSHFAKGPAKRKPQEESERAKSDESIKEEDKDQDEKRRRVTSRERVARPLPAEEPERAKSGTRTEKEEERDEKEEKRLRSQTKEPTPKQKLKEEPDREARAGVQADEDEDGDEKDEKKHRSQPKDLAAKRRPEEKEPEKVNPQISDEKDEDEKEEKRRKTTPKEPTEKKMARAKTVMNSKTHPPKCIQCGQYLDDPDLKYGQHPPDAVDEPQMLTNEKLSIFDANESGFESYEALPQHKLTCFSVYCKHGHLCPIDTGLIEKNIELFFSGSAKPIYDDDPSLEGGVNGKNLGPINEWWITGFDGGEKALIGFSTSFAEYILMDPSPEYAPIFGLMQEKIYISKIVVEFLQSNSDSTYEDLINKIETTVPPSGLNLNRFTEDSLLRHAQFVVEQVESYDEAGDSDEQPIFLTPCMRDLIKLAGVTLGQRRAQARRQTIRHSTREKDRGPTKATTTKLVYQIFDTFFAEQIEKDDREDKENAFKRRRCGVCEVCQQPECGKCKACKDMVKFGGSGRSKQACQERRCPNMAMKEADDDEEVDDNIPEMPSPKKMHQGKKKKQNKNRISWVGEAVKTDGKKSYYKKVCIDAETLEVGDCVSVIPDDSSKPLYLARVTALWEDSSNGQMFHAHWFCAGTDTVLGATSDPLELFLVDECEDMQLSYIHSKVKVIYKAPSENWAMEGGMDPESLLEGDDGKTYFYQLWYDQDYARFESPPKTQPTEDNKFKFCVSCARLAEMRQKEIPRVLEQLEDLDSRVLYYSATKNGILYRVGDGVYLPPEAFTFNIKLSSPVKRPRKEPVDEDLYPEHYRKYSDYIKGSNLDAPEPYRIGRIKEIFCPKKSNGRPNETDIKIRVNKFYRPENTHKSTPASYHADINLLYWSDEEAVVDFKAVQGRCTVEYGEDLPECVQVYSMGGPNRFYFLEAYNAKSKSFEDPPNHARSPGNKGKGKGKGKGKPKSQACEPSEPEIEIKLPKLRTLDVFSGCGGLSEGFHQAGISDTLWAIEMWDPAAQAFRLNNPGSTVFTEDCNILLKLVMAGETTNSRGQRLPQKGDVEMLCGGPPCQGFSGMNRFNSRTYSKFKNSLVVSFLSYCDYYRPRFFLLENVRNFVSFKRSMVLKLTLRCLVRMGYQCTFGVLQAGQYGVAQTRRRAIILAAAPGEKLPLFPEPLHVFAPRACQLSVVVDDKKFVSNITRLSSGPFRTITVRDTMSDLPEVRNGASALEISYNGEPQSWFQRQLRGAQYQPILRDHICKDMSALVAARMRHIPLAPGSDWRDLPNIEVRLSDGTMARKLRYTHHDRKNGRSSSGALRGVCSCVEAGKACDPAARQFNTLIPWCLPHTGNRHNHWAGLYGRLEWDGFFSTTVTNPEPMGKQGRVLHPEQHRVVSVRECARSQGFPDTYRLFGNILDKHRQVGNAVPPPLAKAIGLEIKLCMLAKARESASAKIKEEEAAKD
# In short: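 HeLa nuclear extract (cells grown to 80% confluency; protein by Bradford) with hemimethylated DNA substrate, incubated 1 h with or without inhibitor. Methylated product detected by ELISA with anti-5-methylcytosine antibody, colorimetric read-out at 450 nm. Each experiment repeated twice.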
# [4] = molecular target: T2, DNA (cytosine-5)-methyltransferase 1; assay: Inhibition of DNMT1 in human HeLa cell nuclear extract assessed as methylated substrate level at 100 uM by ELISA
# [5] = molecular target: T1, Orphan methyltransferase M.SssI; assay: Non-competitive inhibition of Spiroplasma sp. MQ1 SssI methyltransferase using pUC18 as substrate measured for 10 mins by Dixon plot analysis; in short: as §1
# [6] = molecular target: T2, DNA (cytosine-5)-methyltransferase 1; assay: Inhibition of DNMT1 in human HeLa cells assessed as 5-methyl-2'-deoxycytosine phosphate level by two-dimensional thin layer chromatography analysis; type: cell-based; in short: as §2
# [7] = molecular target: T2, DNA (cytosine-5)-methyltransferase 1; assay: Inhibition of DNMT1 in human HeLa cells assessed as 2'-deoxycytosine phosphate level by two-dimensional thin layer chromatography analysis; type: cell-based; in short: as §2
# [8] = molecular target: T2, DNA (cytosine-5)-methyltransferase 1; assay: Inhibition of DNMT1 in human HeLa cells assessed as 2'-deoxyguanosine phosphate level by two-dimensional thin layer chromatography analysis; type: cell-based; in short: as §2
# [9] = molecular target: T2, DNA (cytosine-5)-methyltransferase 1; assay: Inhibition of DNMT1 in human HeLa cells assessed as 2'-deoxytymidine phosphate level by two-dimensional thin layer chromatography analysis; type: cell-based; in short: as §2
# [10] = molecular target: T2, DNA (cytosine-5)-methyltransferase 1; assay: Inhibition of DNMT1 in human HeLa cells assessed as 2'-deoxyadenosine phosphate level by two-dimensional thin layer chromatography analysis; type: cell-based; conditions: in the assay text read “5-methylcytosine level” for “2'-deoxyadenosine phosphate level”; in short: as §2
# [11] = molecular target: T1, Orphan methyltransferase M.SssI; assay: Inhibition of Spiroplasma sp. MQ1 SssI methyltransferase-mediated DNA cytosine methylation using pUC18 as substrate and [3H]CH3-SAM measured up to 10 mins
# In short: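 Tritium-incorporation assay with SssI methyltransferase, pUC18 plasmid (0.1–1 µg) and 2 mM [3H]CH3-SAM. Buffer is 10 mM Tris-HCl pH 7.9, 50 mM NaCl, 10 mM DTT. Sampled at 1, 3, 5 and 10 min at 37 °C to give initial velocity V0. Reactions done twice.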
# [12] = molecular target: T2, DNA (cytosine-5)-methyltransferase 1; assay: Inhibition of DNMT1 in human HeLa cell nuclear extract assessed as methylated substrate level by ELISA
smiles,measurement,setting,value
Cc1ccc(CNc2cc[nH]c(=O)n2)cc1,Ki,[1],26 µM
O=Cc1c[nH]c(=O)nc1NCc1ccco1,Ki,[1],83 µM
O=c1ncc(CS(=O)(=O)O)c(NCc2ccccc2)[nH]1,Ki,[1],33 µM
CCC/C=N/c1cc[nH]c(=O)n1,Ki,[2],800 µM
Cc1c[nH]c(=O)nc1NCc1ccco1,IC50,HEK293,> 100 µM
same,IC50,HeLa,88 µM
same,Ki,[1],15 µM
CCNc1cc[nH]c(=O)n1,Ki,[2],6000 µM
O=C(O[C@@H]1Cc2c(O)cc(O)cc2O[C@@H]1c1cc(O)c(O)c(O)c1)c1cc(O)c(O)c(O)c1 [EPIGALOCATECHIN GALLATE],inhibition,[3],42%
same,Ki,[1],0.028 µM
O=C(O)[C@H](Cc1c[nH]c2ccccc12)N1C(=O)c2ccccc2C1=O,Ki,[1],0.23 µM
same,inhibition,[4],11%
CCCCNCc1c[nH]c(=O)nc1NCc1ccco1,Ki,[1],960 µM
O=c1nc(NCc2cccnc2)cc[nH]1,Ki,[1],400 µM
Cc1cn([C@H]2C[C@H](O)[C@@H](CO)O2)c(=O)nc1NCc1ccco1,Ki,[1],250 µM
CC/C=N/c1cc[nH]c(=O)n1,Ki,[2],3400 µM
Cc1ccc(S(=O)(=O)Nc2cc[nH]c(=O)n2)cc1,Ki,[1],550 µM
O=C1N=C(NCc2ccccc2)NCN1,Ki,[1],20 µM
O=Cc1cnc(=O)[nH]c1NCc1ccccc1,Ki,[1],35 µM
O=c1nc(NCc2ccccc2[N+](=O)[O-])cc[nH]1,Ki,[5],6400 µM
C/C=N/c1cc[nH]c(=O)n1,Ki,[2],5600 µM
O=c1nc(NCc2ccco2)c(CO)c[nH]1,Ki,[1],440 µM
Cc1c[nH]c(=O)nc1NCc1ccccc1,Ki,[1],3.6 µM
O=c1nc(NCc2ccccc2)cc[nH]1,inhibition,[6],Active
same,IC50,HEK293,> 100 µM
same,IC50,HeLa,31 µM
same,inhibition,[7],Active
same,Ki,[1],10 µM
same,inhibition,[8],Active
same,inhibition,[9],Active
same,inhibition,[10],Active
O=c1ncc(CS(=O)(=O)O)c(NCc2ccco2)[nH]1,Ki,[1],112 µM
CC(=O)OCc1c[nH]c(=O)nc1NCc1ccco1,Ki,[1],50 µM
CC(=O)OCc1c[nH]c(=O)nc1NCc1ccccc1,Ki,[1],23 µM
O=c1nc(NCc2ccco2)ccn1[C@H]1C[C@H](O)[C@@H](CO)O1,Ki,[1],170 µM
O=c1nc(NCc2ccccc2)c(CO)c[nH]1,Ki,[1],135 µM
CCCCNc1ccnc(=O)[nH]1,Ki,[2],1000 µM
O=C1N=C(NCc2ccco2)NCN1,inhibition,[6],Active
same,IC50,HEK293,75 µM
same,IC50,HeLa,26 µM
same,inhibition,[7],Active
same,inhibition,[3],55%
same,Ki,[1],0.7 µM
same,IC50,[11],2.73 µM
same,IC50,[12],22 µM
same,inhibition,[12],Dose-dependent effect
same,inhibition,[8],Active
same,inhibition,[9],Active
same,inhibition,[10],Active
O=c1nc(NCc2ccco2)cc[nH]1,Ki,[1],70 µM
Nc1nc[nH]c(=O)n1,Ki,[1],5500 µM
O=c1nc(NCc2ccc(CO)o2)cc[nH]1,Ki,[1],700 µM
